Assay results: ChEMBL document CHEMBL4715832, “Isoquinoline-based biaryls as a robust scaffold for microtubule inhibitors” (Eur J Med Chem, 2020)
Activity calls are given as the source filed them. The rule behind the calls is not given here.

Legend:
HeLa [1] = assay: Antiproliferative activity against human HeLa cells assessed as reduction in cell growth after 48 hrs by resazurin dye based fluorescence assay; format: functional
In short: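 HeLa cells grown in DMEM with 10% FCS and penicillin/streptomycin, 37 °C, 5% CO2. Seeded 5,000 cells/well, treated 24 h later with DMSO 1% final, then incubated 48 h. Resazurin reduction to resorufin measured over 3 h at 37 °C by fluorescence (ex 544/em 590 nm). Normalised to cosolvent control (100%) and cell-free wells (0%). Means of at least three independent experiments.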

HeLa [2] = assay: Induction of microtubule network depolymerization in human HeLa cells after 24 hrs by immunofluorescence staining based confocal microscopic analysis; format: cell-based
In short: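 HeLa cells seeded on glass coverslips (50,000 cells/well), allowed to adhere 18 h, then treated 24 h. Fixed with 0.5% glutaraldehyde, quenched with 0.1% NaBH4, blocked with PBS + 10% FCS. Stained with rabbit anti-alpha-tubulin (1:400, 1 h), then Alexa Fluor 488 anti-rabbit secondary, with DAPI nuclear counterstain. Imaged by confocal microscopy, including z-stack projections.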

HL-60 = assay: Antiproliferative activity against human HL-60 cells assessed as reduction in cell growth after 24 hrs by MTT assay; format: functional, cell-based; conditions: HL-60, 24 h
In short: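 HL-60 cells grown in RPMI 1640 with 10% FCS, no antibiotics, 37 °C, 5% CO2. Seeded 9,000 cells/well, treated 24 h later with DMSO cosolvent at 1% final. After 24 h, MTT 0.5 mg/mL for 2 h, absorbance read. Normalised to cosolvent control (100%) and Triton X-100-treated cells (0%). Means of at least three independent experiments.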

Homo sapiens = species on record: Homo sapiens; assay: Inhibition of porcine tubulin polymerization at 16 uM preincubated for 10 mins followed by GTP addition by turbidimetric method
In short: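 Purified porcine brain tubulin (99% purity) pre-incubated 10 min at 37 °C with compound at 16 µM in buffer containing 3% DMSO and 10% glycerol. Polymerisation started at time zero by adding GTP to 1 mM. Absorbance at 340 nm followed over time at 37 °C as the turbidity read-out.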

SMILES | EC50 (HeLa [1]) | also measured
COc1ccc2cc[n+](C)c(-c3cc(OC)c(OC)c(OC)c3)c2c1 | > 30 µM | Activity (HeLa [2]): inactive
COc1ccc([C@H](O)c2nccc3c(OC)c(OC)c(OC)cc23)cc1 | > 100 µM | 
COc1cc(-c2nccc3c(OC)c(OC)c(OC)cc23)ccc1OP(=O)(O)O | > 100 µM | EC50 (HL-60): > 100 µM
COc1cc2c(c(OC)c1OC)-c1ccc(OC)c(=O)cc1[C@@H](NC(C)=O)CC2 |  | inhibition (Homo sapiens): Active
COc1ccc2ccnc(-c3cc(OC)c(OC)c(OC)c3)c2c1 | 0.18 µM | Activity (HeLa [1]): Dose-dependent effect; Activity (HeLa [2]): Dose-dependent effect
COc1cccc(-c2nccc3c(OC)c(OC)c(OC)cc23)c1 | 15 µM | 
COc1ccc(C(=O)c2nccc3c(OC)c(OC)c(OC)cc23)cc1 | > 80 µM | 
